# According to ChEMBL document CHEMBL1153046, “Synthesis and antitumor activity of substituted triazolo[4,3-a]pyrimidin-6-sulfonamide with an incorporated thiazolidinone moiety” (2009):
# Legend:
# Type in all cases: functional
# [1] = tested on: CCRF-CEM; assay: Growth inhibition of human CCRF-CEM cells after 48 hrs by sulforhodamine B assay
# In short: (§1)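 NCI 60-cell-line panel. Cells are grown in RPMI1640 with 5% fetal calf serum and 2 mM L-glutamine, seeded at a density set by growth characteristics, and preincubated 24 h. Compound is tested at a minimum of five concentrations at 10-fold dilution, with 48 h continuous exposure. Viability is read by sulforhodamine B protein assay. GI50, TGI and LC50 come from dose-response curves.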
# [2] = tested on: MDA-MB-435; assay: Growth inhibition of human MDA-MB-435 cells after 48 hrs by sulforhodamine B assay; settings: MDA-MB-435, 48 h; in short: as §1
# [3] = tested on: PC-3; assay: Growth inhibition of human PC3 cells after 48 hrs by sulforhodamine B assay; settings: PC-3, 48 h; in short: as §1
# [4] = tested on: BT-549; assay: Growth inhibition of human BT549 cells after 48 hrs by sulforhodamine B assay; settings: BT-549, 48 h; in short: as §1
# [5] = tested on: NCI-H460; assay: Antiproliferative activity against human NCI-H460 cells assessed as cell growth at 100 uM after 48 hrs by alamar blue assay; settings: NCI-H460, 48 h, read-out: Activity
# In short: (§2)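 NCI three-cell-line primary screen. Cells are seeded and preincubated in microtiter plates. Compound is added at a single 10^-4 M concentration and cultures are incubated 48 h. The end-point is read with alamar blue. Results are given as percent growth relative to untreated control cells.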
# [6] = tested on: EKVX; assay: Growth inhibition of human EKVX cells after 48 hrs by sulforhodamine B assay; in short: as §1
# [7] = tested on: T47D; assay: Growth inhibition of human T47D cells after 48 hrs by sulforhodamine B assay
# In short: (§3)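 NCI 60-cell-line panel (nine cancer types), with cells grown in RPMI1640 plus 5% fetal calf serum and 2 mM L-glutamine. Cells are seeded at a density that depends on the line and preincubated 24 h. Compounds are then applied at a minimum of five 10-fold dilutions over a 5-log range with 48 h continuous exposure. Viability is read by SRB protein assay, and GI50 is derived from dose-response curves in units of 10^-5 M.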
# [8] = tested on: TK-10; assay: Growth inhibition of human TK10 cells after 48 hrs by sulforhodamine B assay; settings: TK-10, 48 h; in short: as §3
# [9] = tested on: SN12C; assay: Growth inhibition of human SN12C cells after 48 hrs by sulforhodamine B assay; in short: as §1
# [10] = tested on: SNB-19; assay: Growth inhibition of human SNB19 cells after 48 hrs by sulforhodamine B assay; settings: SNB-19, 48 h; in short: as §3
# [11] = tested on: OVCAR-5; assay: Growth inhibition of human OVCAR5 cells after 48 hrs by sulforhodamine B assay; settings: OVCAR-5, 48 h; in short: as §1
# [12] = tested on: SR; assay: Growth inhibition of human SR cells after 48 hrs by sulforhodamine B assay; in short: as §3
# [13] = tested on: DU-145; assay: Growth inhibition of human DU145 cells after 48 hrs by sulforhodamine B assay; settings: DU-145, 48 h; in short: as §1
# [14] = tested on: U-251; assay: Growth inhibition of human U251 cells after 48 hrs by sulforhodamine B assay; settings: U-251, 48 h; in short: as §3
# [15] = tested on: M14; assay: Growth inhibition of human M14 cells after 48 hrs by sulforhodamine B assay; settings: M14, 48 h; in short: as §1
# [16] = tested on: SF-268; assay: Antiproliferative activity against human SF268 cells assessed as cell growth at 100 uM after 48 hrs by alamar blue assay; settings: SF-268, 48 h, read-out: Activity; in short: as §2
# [17] = tested on: NCI-H522; assay: Growth inhibition of human NCI-H522 cells after 48 hrs by sulforhodamine B assay; settings: NCI-H522, 48 h; in short: as §1
# [18] = tested on: SW-620; assay: Growth inhibition of human SW620 cells after 48 hrs by sulforhodamine B assay; settings: SW-620, 48 h; in short: as §3
# [19] = tested on: MCF7; assay: Growth inhibition of human MCF7 cells after 48 hrs by sulforhodamine B assay; settings: MCF7, 48 h; in short: as §1
# [20] = tested on: CAKI-1; assay: Growth inhibition of human Caki1 cells after 48 hrs by sulforhodamine B assay; settings: CAKI-1, 48 h; in short: as §1
# [21] = tested on: COLO 205; assay: Growth inhibition of human COLO205 cells after 48 hrs by sulforhodamine B assay; settings: COLO 205, 48 h; in short: as §1
# [22] = tested on: ACHN; assay: Growth inhibition of human ACHN cells after 48 hrs by sulforhodamine B assay; settings: for CC50: read-out: LC50 (the source's name); in short: as §1
# [23] = tested on: UO-31; assay: Growth inhibition of human UO31 cells after 48 hrs by sulforhodamine B assay; settings: UO-31, 48 h; in short: as §3
# [24] = tested on: A498; assay: Growth inhibition of human A498 cells after 48 hrs by sulforhodamine B assay; settings: A498, 48 h; in short: as §1
# [25] = tested on: K562; assay: Growth inhibition of human K562 cells after 48 hrs by sulforhodamine B assay; settings: K562, 48 h; in short: as §1
# [26] = tested on: IGROV-1; assay: Growth inhibition of human IGROV1 cells after 48 hrs by sulforhodamine B assay; settings: IGROV-1, 48 h; in short: as §1
# [27] = Growth inhibition of human Hs 578T cells after 48 hrs by sulforhodamine B assay; in short: as §1
# [28] = tested on: UACC-257; assay: Growth inhibition of human UACC257 cells after 48 hrs by sulforhodamine B assay; settings: UACC-257, 48 h; in short: as §3
# [29] = tested on: NCI/ADR-RES; assay: Growth inhibition of human NCI/ADR-RES cells after 48 hrs by sulforhodamine B assay; in short: as §1
# [30] = tested on: HCT-116; assay: Growth inhibition of human HCT116 cells after 48 hrs by sulforhodamine B assay; settings: HCT-116, 48 h; in short: as §1
# [31] = tested on: RXF 393; assay: Growth inhibition of human RXF393 cells after 48 hrs by sulforhodamine B assay; settings: RXF 393, 48 h; for CC50: read-out: LC50 (the source's name); in short: as §1
compound,measurement,setting,value
COc1ccc(/C=N/c2nc3[nH]nc(C)n3c(=O)c2S(=O)(=O)NN2C(=O)C(CN3CCOCC3)SC2c2cccs2)cc1 (configuration not stated),GI50,[1],6.27 µM
same,TGI,[1],> 100 µM
same,GI50,[2],3.26 µM
same,TGI,[2],36 µM
same,GI50,[3],3.92 µM
same,LC50 (concentration killing 50% of cells),[3],> 100 µM
same,TGI,[3],95.8 µM
same,GI50,[4],18 µM
same,TGI,[4],> 100 µM
same,growth at 100 µM,[5],13%
same,GI50,[6],54.1 µM
same,TGI,[6],> 100 µM
same,GI50,[7],48 µM
same,TGI,[7],> 100 µM
same,GI50,[8],20.8 µM
same,LC50,[8],> 100 µM
same,TGI,[8],92 µM
same,GI50,[9],16.8 µM
same,LC50,[9],> 100 µM
same,TGI,[9],85.7 µM
same,GI50,[10],34.5 µM
same,TGI,[10],> 100 µM
same,GI50,[11],43.4 µM
same,LC50 (concentration causing 50% net cell kill),[11],> 100 µM
same,TGI,[11],> 100 µM
same,GI50,[12],1.1 µM
same,LC50 (concentration killing 50% of cells),[12],9.2 µM
same,TGI,[12],3.2 µM
same,GI50,[13],16 µM
same,LC50 (concentration giving 50% net cell kill),[13],> 100 µM
same,TGI,[13],> 100 µM
same,GI50,[14],15.6 µM
same,LC50,[14],> 100 µM
same,TGI,[14],> 100 µM
same,GI50,[15],6.79 µM
same,LC50 (concentration killing 50% of cells),[15],> 100 µM
same,TGI,[15],38.7 µM
same,growth at 100 µM,[16],56%
same,GI50,[17],4.35 µM
same,TGI,[17],27.3 µM
same,GI50,[18],6.11 µM
same,GI50,[19],3.18 µM
same,TGI,[19],> 100 µM
same,GI50,[20],12.1 µM
same,LC50 (50% lethal concentration),[20],> 100 µM
same,TGI,[20],> 100 µM
same,GI50,[21],14.9 µM
same,TGI,[21],12.8 µM
same,GI50,[22],5.48 µM
same,TGI,[22],> 100 µM
same,CC50,[22],> 100 µM
same,GI50,[23],14.5 µM
same,LC50,[23],> 100 µM
same,TGI,[23],86.4 µM
same,GI50,[24],2.67 µM
same,LC50 (concentration giving 50% net cell kill),[24],> 100 µM
same,TGI,[24],15.5 µM
same,GI50,[25],2.34 µM
same,LC50,[25],> 100 µM
same,TGI,[25],11.3 µM
same,GI50,[26],3.95 µM
same,LC50,[26],> 100 µM
same,TGI,[26],34.8 µM
same,GI50,[27],13.3 µM
same,LC50 (concentration killing 50% of cells),[27],> 100 µM
same,TGI,[27],82.1 µM
same,GI50,[28],6.77 µM
same,LC50,[28],> 100 µM
same,TGI,[28],> 100 µM
same,GI50,[29],9.98 µM
same,TGI,[29],64.8 µM
same,GI50,[30],4.72 µM
same,LC50 (concentration killing 50% of cells),[30],> 100 µM
same,TGI,[30],57.4 µM
same,GI50,[31],16.6 µM
same,TGI,[31],94.2 µM
same,CC50,[31],> 100 µM
COc1ccc(/C=N/c2nc3[nH]nc(C)n3c(=O)c2S(=O)(=O)NN2C(=O)C(CN3CCN(C)CC3)SC2c2ccc(OC)cc2)cc1 (configuration not stated),GI50,[1],17.2 µM
same,TGI,[1],49.2 µM
same,GI50,[2],24.1 µM
same,TGI,[2],64.6 µM
same,GI50,[3],14.7 µM
same,LC50 (concentration killing 50% of cells),[3],70.2 µM
same,TGI,[3],32.2 µM
same,GI50,[4],19.1 µM
same,TGI,[4],46.3 µM
same,growth at 100 µM,[5],0%
same,GI50,[6],25.9 µM
same,TGI,[6],60.3 µM
same,GI50,[7],31.2 µM
same,TGI,[7],89.4 µM
same,GI50,[8],19.4 µM
same,LC50,[8],82.1 µM
same,TGI,[8],39.9 µM
same,GI50,[9],18.6 µM
same,LC50,[9],68.9 µM
same,TGI,[9],35.8 µM
same,GI50,[10],25.7 µM
same,TGI,[10],72.5 µM
same,GI50,[11],24.3 µM
same,LC50 (concentration causing 50% net cell kill),[11],90.7 µM
same,TGI,[11],47 µM
same,GI50,[12],7.72 µM
same,LC50 (concentration killing 50% of cells),[12],84.9 µM
same,TGI,[12],27.5 µM
same,GI50,[13],11.8 µM
same,LC50 (concentration giving 50% net cell kill),[13],86.6 µM
same,TGI,[13],32 µM
same,GI50,[14],17.6 µM
same,LC50,[14],> 100 µM
same,TGI,[14],45.2 µM
same,GI50,[15],17 µM
same,LC50 (concentration killing 50% of cells),[15],78 µM
same,TGI,[15],36.5 µM
same,growth at 100 µM,[16],18%
same,GI50,[17],21.9 µM
same,TGI,[17],47.7 µM
same,GI50,[18],30.4 µM
same,GI50,[19],15.3 µM
same,TGI,[19],47.8 µM
same,GI50,[20],20.9 µM
same,LC50 (50% lethal concentration),[20],77.8 µM
same,TGI,[20],40.3 µM
same,GI50,[22],17.4 µM
same,TGI,[22],34.5 µM
same,CC50,[22],68.4 µM
same,GI50,[23],20.6 µM
same,LC50,[23],70.5 µM
same,TGI,[23],38.1 µM
same,GI50,[24],12.9 µM
same,LC50 (concentration giving 50% net cell kill),[24],60.9 µM
same,TGI,[24],28.1 µM
same,GI50,[25],13 µM
same,LC50,[25],63.3 µM
same,TGI,[25],28.7 µM
same,GI50,[26],21 µM
same,LC50,[26],93.9 µM
same,TGI,[26],44.4 µM
same,GI50,[27],13 µM
same,LC50 (concentration killing 50% of cells),[27],88.7 µM
same,TGI,[27],34 µM
same,GI50,[28],21.6 µM
same,LC50,[28],92.3 µM
same,TGI,[28],44.7 µM
same,GI50,[29],14.1 µM
same,TGI,[29],40.2 µM
same,GI50,[30],5.89 µM
same,LC50 (concentration killing 50% of cells),[30],71.5 µM
same,TGI,[30],47.2 µM
same,GI50,[31],10.2 µM
same,TGI,[31],31.1 µM
same,CC50,[31],95.1 µM
